Published values pooled from the literature.
Target: Serine/threonine-protein kinase PAK 4 (PAK4, Homo sapiens, UniProt O96013)

Structure (SMILES)	assay	setting	quantity	value
COc1ncccc1-c1cnn2ccc(N3CCN(C(=O)OC(C)C)CC3)nc12	binding, competition with immobilised ligand	1 µM	remaining binding	62%
Cn1cncc1[C@@](O)(COc1ccc(C#N)cc1-c1ccc(OC(F)(F)F)cc1)c1ccc(C#N)cc1	cell-free assay, competition with immobilised ligand	1 µM	remaining binding	100%
Cc1nn(C)cc1-c1nc2c(N3CCN(Cc4ccc(Cl)cc4)CC3)c(Cl)cnc2[nH]1	binding, competition with immobilised ligand	1 µM	remaining binding	100%
Cn1cc(-c2cc(F)cc(N3CCn4c(cc5c4CCCC5)C3=O)c2CO)cc(Nc2ccc(N3CCN(C4COC4)CC3)cn2)c1=O	enzyme activity, inhibitor	0.1 µM	inhibition	1%
C#Cc1n[nH]c2c(-c3cn(C(C)c4ccccn4)c(=O)[nH]c3=O)cc(F)cc12 (stereo not drawn)	enzyme activity, inhibitor	1 µM	inhibition	-6%
O=c1[nH]c2ccccc2n1C1CCN(Cc2ccc(-c3[nH]c4cc5ncnc5cc4nc3-c3ccccc3)cc2)CC1	cell-free assay	0.5 µM	remaining signal	102%
Cn1cc(-c2cccc(N3CCc4c(sc5c4CC(C)(C)C5)C3=O)c2CO)cc(Nc2ccncn2)c1=O	enzyme activity, inhibitor	1 µM	inhibition	-6%
COc1cc(Nc2ncc(F)c(Nc3ccc4c(n3)NC(=O)C(C)(C)O4)n2)cc(OC)c1OC	binding, competition with immobilised ligand	10 µM	inhibition	97%
N#CC1(c2ccccn2)CCN(Cc2cc(C(=O)O)c(=O)n3ccccc23)CC1	cell-free assay, competition with immobilised ligand	1 µM	remaining binding	100%
Cc1n[nH]c2ccc(-c3cncc(OC[C@@H](N)Cc4c[nH]c5ccccc45)c3)cc12	enzyme activity, inhibitor	1 µM	inhibition	26%
C#Cc1n[nH]c2c(-c3cn([C@@H](C)c4ccccc4)c(=O)[nH]c3=O)cc(F)cc12	enzyme activity, inhibitor	0.1 µM	inhibition	0.6%
Nc1ncc(-c2nc(N3CCOCC3)nc(N3CCOCC3)n2)c(C(F)F)n1	binding, competition with immobilised ligand	10 µM	remaining binding	58%
